Experiments:
Type in all cases: binding
[1] = test system: Tel24 human telomeric quadruplex DNA; assay: UV-thermal melting with telomeric quadruplex DNA; conditions: ligand:DNA ratio 4:1; 80 mM KCl; Tm of free Tel24 67 °C
AATT duplex sequence = assay: UV-thermal melting with AT-rich hairpin duplex DNA; conditions: ligand:DNA ratio 2:1; 80 mM KCl; Tm of free AATT 69 °C
(CG)4 duplex sequence = assay: UV-thermal melting with GC-rich hairpin duplex DNA; conditions: ligand:DNA ratio 2:1; 80 mM KCl; Tm of free (CG)4 63 °C
Method in brief: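 Duplex melted in 10 mM K₂HPO₄, 80 mM KCl, 3 mM EDTA, pH 7.3, at 2–3 µM single-strand, in 1 cm quartz cuvettes. Ligand was titrated from stock to compound:DNA ratios up to 4:1. Absorbance at 260 nm was followed while heating at 0.5 °C/min. ΔTm was taken at 2:1, reproducible within ±1 °C.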

Structure (SMILES) | ∆Tm of Tel24 quadruplex [1] | ∆Tm of AATT duplex (AATT duplex sequence) | ∆Tm of (CG)4 duplex ((CG)4 duplex sequence)
COS(=O)(=O)[O-].Cc1cc2c3c([n+](C)c4ccc(F)cc4c3c1)-c1cc(F)ccc1N2C [RHPS4, 3,11-difluoro-6,8,13-trimethyl-8H-quino[4,3,2-kl] acridinium methosulfate] | very similar melting values as DB832 | very little affinity | very little affinity
Cn1cc(NC(=O)c2cc(NC(=O)c3cc(NC=O)cn3C)cn2C)cc1C(=O)NCCC(=N)N [Distamycin] | did not show any significant increase | strong binder | –

From PMC3865530 (Current pharmaceutical design, 2012)
